Laboratory results: ChEMBL document CHEMBL3769383, “Cefsulodin Inspired Potent and Selective Inhibitors of mPTPB, a Virulent Phosphatase from Mycobacterium tuberculosis” (ACS Med Chem Lett, 2015)
Calls of active or inactive are those of the source. No cut-off for these calls is given here.

System: BL21-DE3
Assay: Inhibition of Mycobacterium tuberculosis PTPB expressed in Escherichia coli BL21/DE3 cells using pNPP as substrate at 200 uM after 5 mins by spectrophotometry
In short: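 Single-point screen: the test compound is present at 200 μM in the assay (a compound concentration, not a substrate level). The read-out is phosphatase-catalysed hydrolysis of para-nitrophenyl phosphate.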

**Q.** How did the inhibition turn out when `CC(=O)OCC1=C(C(=O)O)N2C(=O)[C@@H](N)[C@H]2SC1` was run?
**A.** Its inhibition is “inactive”.
